Shown are actives, neighbours in structure and some others; about 1.4% of the full set was active somewhere.
UBC9 SUMO inh – blocks human SUMOylation mediated by UBC9; HTRF SUMOylation assay, SAE1/SAE2 + UBC9, in vitro; 0.36% of 290,000 active; inhibition, % at 35 µM; in the data active = inhibition above about 50%, passing the limit was not always enough; inconclusive = no clear call, values can overlap the other calls
Target sequence (P63279 whole entry, looked up): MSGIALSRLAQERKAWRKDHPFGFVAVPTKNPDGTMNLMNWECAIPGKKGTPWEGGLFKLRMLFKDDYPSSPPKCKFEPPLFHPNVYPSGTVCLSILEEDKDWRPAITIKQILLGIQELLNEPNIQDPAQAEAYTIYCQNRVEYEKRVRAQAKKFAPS
GSTO1 inh – counter-screen for RBBP9 inhibitors: inhibitors of human GSTO1; P78417; recombinant GSTO1, activity-based probe fluorescence polarization; inhibition, % at 5.96 µM; 1.1% of 300,000 active;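 active = inhibition above the campaign mean inhibition plus 3 SD, cut at about 35% in these data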;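 note: 0% = GSTO1-1 with DMSO and 100% = wells lacking GSTO1-1 enzyme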
Target sequence (P78417 whole entry, looked up): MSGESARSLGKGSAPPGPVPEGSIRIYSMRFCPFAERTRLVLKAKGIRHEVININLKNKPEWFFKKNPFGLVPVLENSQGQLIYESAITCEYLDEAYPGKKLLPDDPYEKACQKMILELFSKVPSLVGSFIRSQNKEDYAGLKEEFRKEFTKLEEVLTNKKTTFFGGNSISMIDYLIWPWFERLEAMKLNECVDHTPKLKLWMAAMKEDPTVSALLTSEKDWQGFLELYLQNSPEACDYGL
HKDC1 inhibitor – inhibitors of human hexokinase HKDC1; recombinant HKDC1, G6PDH/diaphorase resazurin coupled fluorescence; Q2TB90; 0.16% of 340,000 active; inhibition, % at 20 µM;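 active = inhibition above about 35% when tested at 20 µM, limit read from the data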;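 note: plate controls were DMSO wells with enzyme for no effect and DMSO wells lacking enzyme for full effect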
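Assay system – recombinant HKDC1 (HK5) hexokinase enzyme, produced in-house · Input – HKDC1 at 5 µg/mL · Reagent – glucose plus 1 mM ATP as hexokinase substrates · Timing – 90 min reaction incubation at room temperature, dark · Measured by – G6PDH/diaphorase-coupled fluorescence, 1 mM NADP, 100 µM resazurin, 525/613 nm · Benchmarks – DMSO-enzyme wells negative, buffer-substituted wells positive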
DTT redox prof – compounds producing H2O2 with reducing agent – biochemical, NIH compound library profiling, artefact control for MLSCN library redox annotation, primary screen. DTT-dependent redox cycling H2O2, phenol red/HRP absorbance; 100% = 100 µM peroxide control, 0% = buffer. activation, % at 10 µM. 0.03% of 200,000 active. AID 878;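 active = activation of at least 50% relative to the plate's high and low controls in the primary single-dose screen; inactive = activation below 50%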;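 note: compound incubated with DTT at 0.8 mM final as the reducing agent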
Apaf1 inhib – blocks human Apaf-1 apoptosome activity | O14727 | inhibition, % at 20 µM | 0.71% of 330,000 active | reconstituted apoptosome caspase-3 activity, DEVD-Rh110 fluorescence | AID 489030; active = inhibition of at least 40% at 20 µM;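 note: plate controls were DMSO wells for no effect and DEVD-CHO caspase inhibitor wells for full effect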
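System: Apoptosome proteins | Medium: Hepes pH 7.5 with detergent and BSA | Also added: Cytochrome c trigger plus (Z-DEVD)2-Rh110 caspase-3 substrate | Incubation: 30 min compound preincubation, 50 min activation, room temperature | Detection: Rhodamine 110 fluorescence at Ex 480/Em 540 nm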
GSTO1 inh conf – confirmation of human GSTO1 inhibitors. recombinant GSTO1, probe fluorescence polarization. inhibition, % at 5.96 µM. 54% of 2,400 active. shares compounds with GSTO1 inh. AID 2176;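 active = inhibition above the primary screen's cutoff, its mean inhibition plus 3 SD, cut at about 35% in these data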;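 note: loss of polarization as inhibitors block binding of rhodamine sulfonate ester activity probe; 0% = GSTO1 with DMSO and 100% = wells lacking GSTO1 enzyme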
Apaf-1 inh conf2 – Apaf-1 inhibition, single-dose confirmed. reconstituted apoptosome, caspase-3 DEVD-Rh110 fluorescence. 25% of 1,800 active. inhibition, % at 20 µM. AID 504614. shares compounds with Apaf1 inhib;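 active = mean inhibition of at least 40% at 20 µM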;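 note: plate controls were DMSO wells for no effect and DEVD-CHO caspase inhibitor control wells for full effect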
Rh110 quench – interferes with Rh110 fluorescence, flagging false Apaf-1 inhibitors. activation (fluorescence interference), % at 20 µM. Rh110 fluorescence interference, quenched caspase reaction. shares compounds with Apaf1 inhib. 1,800 tested, under 10 active;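 active = signal rise of 40% or more at 20 µM, treated as a fluorescence artifact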
Fluor interf inh – shows fluorescence interference in the Apaf-1 inhibitor assay format; 460 tested, under 10 active; AID 588538; fluorescence interference counterscreen, Apaf-1 assay format; IC50, µM; shares compounds with Apaf1 inhib; call rule not given here
* hit, by the source's call; ? = inconclusive; . = no result shown.

SMILES	UBC9 SUMO inh	GSTO1 inh	HKDC1 inhibitor	DTT redox prof	Apaf1 inhib	GSTO1 inh conf	Apaf-1 inh conf2	Rh110 quench	others
CCOC(=O)Nc1csnn1	-4	.	4	.	-2	.	.	.
O=C(c1ccccc1)c1coc2c1C(=O)c1ccccc1C2=O	39	60*	-2	-1	64*	39*	70*	6	Fluor interf inh=>100
COc1ccccc1N1CCN(C(=O)c2cccc(S(=O)(=O)Nc3ccccc3F)c2)CC1	.	.	-2	.	-1	.	.	.
Oc1cccc(C=Nc2cccc3ccccc23)c1O	66	88*	17	.	74*	10	11	4
Oc1cccc(C=NCc2ccccc2)c1O	61	89*	8	0	82*	12	8	-6
CC1CN(Cc2c(O)ccc3c2oc(=O)c2ccccc23)CC(C)O1 (configuration not stated)	34	42*	29	.	44*	46*	37	7
COc1ccc(OC)c2sc(N3CCN(C(=O)c4ccc([N+](=O)[O-])s4)CC3)nc12	.	54*	5	.	21	10	.	.
COc1ccc(NC(=O)c2ccc(C)o2)c([N+](=O)[O-])c1	3	2	-15	0	9	.	.	.
O=S(=O)(c1ccc(N=C2NN=C(c3cc(F)ccc3F)CS2)cc1)N1CCOCC1	-28	.	-308	0	11	.	.	.
CC(C)Oc1ccc(CCC(=O)N/N=C/c2ccc3c(c2)OCO3)cc1	2	25	7	.	11	.	.	.
CC(NC(=O)c1cccs1)C(S)c1ccccc1 (configuration not stated)	2	-5	0	.	.	.	.	.
CN(C)c1nc(C=C(C#N)C#N)c(Cl)n1-c1ccc(F)cc1	16	.	24	-1	.	.	.	.
Cc1cccc(NC2=C(NC(=O)c3ccccc3)C(=O)c3ccccc3C2=O)c1	-5	56*	10	3	73*	38*	58*	11	Fluor interf inh=>100
O=C1N/C(=C\c2ccc(O)cc2)C(=O)c2ccccc21	38	75*	6	-4	97*	79*	74*	0	Fluor interf inh=>100
O=C(Cc1ccccc1Cl)NC1(O)C(=O)c2ccccc2C1=O	.	67*	-5	.	89*	67*	65*	1	Fluor interf inh=>100
CCN(CC)c1ccc(N=C2C(=O)Nc3ccccc32)cc1	30	85*	-7	.	47*	4	15	1
CCOCCCNC1=C(Cl)C(=O)c2ccccc2C1=O	85	65*	16	.	48*	25	30	0
COc1cc(Br)c(C(=O)c2nccc3cc(OC)c(OC)cc23)cc1OC	.	94*	15	.	89*	90*	79*	3	Fluor interf inh=>100
COc1cccc(C(c2c(C)[nH]n(-c3ccccc3)c2=O)c2c(C)[nH]n(-c3ccccc3)c2=O)c1OC	93	64*	0	0	97*	31	31	6
COc1ccc(/C=C/C(=O)c2ccc([N+](=O)[O-])o2)cc1	.	25	31	.	3	.	.	.
CCc1ccc(/C=C/C(=O)C2C(=O)c3ccccc3C2=O)cc1	4	-23	8	-5	39	.	.	.
CC(=O)c1sc(N/N=C2\CC3CC2C(C)C3(C)C)nc1C (configuration not stated)	13	5	-1	1	11	.	.	.
COc1ccc(C2=CC3=CC(=O)C(C)(O)C(=O)C3=CO2)cc1 (configuration not stated)	.	34	.	.	16	.	.	.
CC1(C)CC(=O)C(C=NCCc2ccc(S(N)(=O)=O)cc2)=C(O)C1	8	41*	-3	1	4	5	.	.
CC(=O)c1cccc(S(=O)(=O)N2CCCC(c3nc4c(nnn4Cc4ccccc4Cl)c(=O)[nH]3)C2)c1 (configuration not stated)	4	.	3	.	26	.	.	.
SMILES	UBC9 SUMO inh	GSTO1 inh	HKDC1 inhibitor	DTT redox prof	Apaf1 inhib	GSTO1 inh conf	Apaf-1 inh conf2	Rh110 quench	others
Cc1[nH]c(C)c(S(=O)(=O)N2c3ccccc3CC2C)c1C(=O)N1CCCCC1 (configuration not stated)	.	5	1	.	-1	.	.	.
COC(=O)CCC(=O)OC1(C)C(=O)C=C2C=C(C3CC3)N(CCCCO)C=C2C1=O (configuration not stated)	8	46*	20	.	64*	9	58*	2	Fluor interf inh=>100
COc1cccc2c1C(=O)c1c(O)c3c(c(O)c1C2=O)C[C@@](O)(C(=O)CO)C[C@@H]3O[C@H]1C[C@H](N)[C@H](O)[C@H](C)O1	26	45*	9	13	58*	32	61*	0	Fluor interf inh=>100
CCc1cc[n+](C2=C([O-])c3ccccc3C(=O)/C2=N\S(=O)(=O)c2cccs2)cc1	59*	83*	26	-1	68*	82*	64*	2	Fluor interf inh=>100
Cc1ccc(-c2nc3c(c(=O)c4ccccc4n3C)c(=O)n2-c2ccc(F)cc2)cc1	0	-3	4	.	10	.	.	.
CC1CC(c2ccccc2)NS(=O)(=O)O1 (configuration not stated)	-6	2	-1	.	-9	.	.	.
CCCCCOC(=O)c1c(N)n(CCOC)c2nc3ccccc3nc12	27	65*	14	-4	94*	18	27	13
CC/C(=N/Nc1ccccc1C)c1cnnc(SC)n1	19	44*	-5	0	41*	2	2	-8
Cc1ccc(C(=O)N/C(=C\c2ccc(-c3ccccc3[N+](=O)[O-])o2)C(=O)NCCCN(C)C)cc1	24	44*	13	.	56*	7	46*	-4	Fluor interf inh=>100
Cc1cc(N/N=C/c2ccccc2)nc(N2CCOCC2)n1	23	-6	-3	.	1	.	.	.
CC1=NN(c2ccc(C)cc2C)C(=O)C1C(c1ccccc1)C1C(=O)N(c2ccc(C)cc2C)N=C1C (configuration not stated)	38	44*	0	1	67*	9	30	5
CCCn1c(N)c(C(=O)CSc2nnc3ccccn23)c(=O)n(C)c1=O	.	.	-1	.	3	.	.	.
COc1cc(CC(=O)OCC(=O)NCCc2ccc(S(N)(=O)=O)cc2)cc(OC)c1OC	.	.	-6	.	-5	.	.	.
COC(=O)CCC(=O)OC1(C)C(=O)C2=CN(C3CC3)C(c3ccc(OC)cc3)=CC2=C(Br)C1=O (configuration not stated)	.	63*	34	.	61*	24	56*	1	Fluor interf inh=>100
CC(C)[C@H](NC(=O)c1ccccc1)C(=O)OCC(=O)N1CCN(C(=O)c2ccco2)CC1	12	2	-1	0	4	.	.	.
COc1cc(/C=N/NS(=O)(=O)c2ccc(C(C)(C)C)cc2)cc([N+](=O)[O-])c1O	4	50*	-7	-1	-2	64*	.	.
CCC1CCc2sc(C(=O)NCc3ccccn3)cc2C1 (configuration not stated)	-7	0	-2	.	22	.	.	.
O=C1CC(=O)N(Cc2cccs2)C(=O)N1	23	24	-6	-2	1	.	.	.
